Experimental data taken from ChEMBL document CHEMBL5724801, “EUbOPEN Chemogenomics Library - Multiplex” (2024).
Several values for one entry are separate records, joined by “and”; a condition that tells them apart may be missing. Equal values may be shown once.

What was measured:
U2OS = test: Multiplex assay against U2OS; assay type: toxicity, cell-based; details: human
Procedure, shortened: (§1)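 Hoechst33342, BioTracker Green Microtubule Cytoskeleton Dye, MitoTracker Red and Annexin V Alexa Fluor 680 were added to live cells at seeding, and imaging on a CQ1 microscope at 37°C and 5% CO2 followed compound addition. Gating by CellPathfinder machine learning separated cells into Hoechst high-intensity objects or normal cells, then normal cells into healthy, pyknosed or fragmented nuclei, then pyknosed cells into mitotic or apoptotic. Per cents of healthy-nucleus cells are reported for the tubulin, mitochondrial-mass and membrane-permeability phenotypes.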

Fibroblast = test: Multiplex assay against human fibroblast; assay type: toxicity, cell-based; procedure, shortened: as §1
[1] = 12 h, 1 µM, compound concentration 1 uM
[2] = 12 h, 10 µM, compound concentration 10 uM
[3] = 24 h, 1 µM, compound concentration 1 uM
[4] = 24 h, 10 µM, compound concentration 10 uM
[5] = 48 h, 1 µM, compound concentration 1 uM
[6] = 48 h, 10 µM, compound concentration 10 uM

## CCc1nn2c(C)cc(C)nc2c1Cc1ccc(-c2nnc(C3CCNCC3)o2)cc1
U2OS; [1]
  Population Apoptotic (%): 42% and 85%
  Population Healthy Nuclei (%): 60% and 84%
  Population Hoechst High Intensity Objects (%): 3% and 2%
  Population Membrane Permeable-Phenotype (%): 12% and 14%
  Population Mitochondria Different-Phenotype (%): 10% and 17%
  Population Normal (%): 96% and 97%
  Population Pyknosed Nuclei (%): 10% and 6%
  Population Tubulin-Different-Phenotype (%): 11% and 4%
  Total Cell Count: 251 and 110
U2OS; [2]
  Population Apoptotic (%): 68% and 77%
  Population Fragmented Nuclei (%): 24% and 8%
  Population Healthy Nuclei (%): 55% and 76%
  Population Hoechst High Intensity Objects (%): 5% and 2%
  Population Membrane Permeable-Phenotype (%): 26% and 30%
  Population Mitochondria Different-Phenotype (%): 43% and 62%
  Population Mitotic Cells (%): 31% and 22%
  Population Normal (%): 94% and 97%
  Population Pyknosed Nuclei (%): 20% and 14%
  Population Tubulin-Different-Phenotype (%): 28% and 44%
  Total Cell Count: 214 and 129
U2OS; [3]
  Population Apoptotic (%): 80% and 87%
  Population Fragmented Nuclei (%): 26% and 13%
  Population Healthy Nuclei (%): 63% and 80%
  Population Hoechst High Intensity Objects (%): 2% and 3%
  Population Membrane Permeable-Phenotype (%): 4% and 7%
  Population Mitochondria Different-Phenotype (%): 6% and 12%
  Population Mitotic Cells (%): 20% and 12%
  Population Normal (%): 97% and 96%
  Population Pyknosed Nuclei (%): 10% and 6%
  Population Tubulin-Different-Phenotype (%): 3%
  Total Cell Count: 296 and 130
U2OS; [4]
  Population Apoptotic (%): 77% and 71%
  Population Fragmented Nuclei (%): 24% and 15%
  Population Healthy Nuclei (%): 55% and 71%
  Population Hoechst High Intensity Objects (%): 3%
  Population Membrane Permeable-Phenotype (%): 9% and 16%
  Population Mitochondria Different-Phenotype (%): 40% and 61%
  Population Mitotic Cells (%): 22% and 28%
  Population Normal (%): 96%
  Population Pyknosed Nuclei (%): 19% and 13%
  Total Cell Count: 236 and 163
U2OS; [5]
  Population Apoptotic (%): 90% and 85%
  Population Fragmented Nuclei (%): 17% and 12%
  Population Healthy Nuclei (%): 71% and 72%
  Population Hoechst High Intensity Objects (%): 2%
  Population Membrane Permeable-Phenotype (%): 6% and 7%
  Population Mitochondria Different-Phenotype (%): 2% and 6%
  Population Mitotic Cells (%): 10% and 14%
  Population Normal (%): 97%
  Population Pyknosed Nuclei (%): 10% and 14%
  Population Tubulin-Different-Phenotype (%): 4%
  Total Cell Count: 376 and 187
U2OS; [6]
  Population Apoptotic (%): 82% and 75%
  Population Fragmented Nuclei (%): 24% and 12%
  Population Healthy Nuclei (%): 55% and 71%
  Population Hoechst High Intensity Objects (%): 2%
  Population Membrane Permeable-Phenotype (%): 10% and 22%
  Population Mitochondria Different-Phenotype (%): 29% and 31%
  Population Mitotic Cells (%): 17% and 24%
  Population Normal (%): 97%
  Population Pyknosed Nuclei (%): 19% and 15%
  Total Cell Count: 290 and 219
Fibroblast; [1]
  Population Apoptotic (%): 34% and 45%
  Population Fragmented Nuclei (%): 17% and 19%
  Population Healthy Nuclei (%): 63% and 46%
  Population Hoechst High Intensity Objects (%): 2% and 6%
  Population Membrane Permeable-Phenotype (%): 2%
  Population Mitochondria Different-Phenotype (%): 5% and 13%
  Population Mitotic Cells (%): 65% and 54%
  Population Normal (%): 97% and 93%
  Population Pyknosed Nuclei (%): 19% and 33%
  Population Tubulin-Different-Phenotype (%): 35% and 62%
  Total Cell Count: 153 and 167
Fibroblast; [2]
  Population Fragmented Nuclei (%): 19% and 38%
  Population Healthy Nuclei (%): 62% and 44%
  Population Hoechst High Intensity Objects (%): 5% and 3%
  Population Membrane Permeable-Phenotype (%): 0% and 5%
  Population Mitochondria Different-Phenotype (%): 19% and 14%
  Population Mitotic Cells (%): 48% and 85%
  Population Normal (%): 94% and 96%
  Population Pyknosed Nuclei (%): 18% and 17%
  Population Tubulin-Different-Phenotype (%): 72% and 79%
  Total Cell Count: 188 and 162
Fibroblast; [3]
  Population Apoptotic (%): 52% and 56%
  Population Fragmented Nuclei (%): 17% and 26%
  Population Healthy Nuclei (%): 68% and 49%
  Population Hoechst High Intensity Objects (%): 1% and 7%
  Population Membrane Permeable-Phenotype (%): 0% and 6%
  Population Mitotic Cells (%): 47% and 43%
  Population Normal (%): 98% and 92%
  Population Pyknosed Nuclei (%): 13% and 23%
  Population Tubulin-Different-Phenotype (%): 35% and 65%
  Total Cell Count: 153 and 177
Fibroblast; [4]
  Population Apoptotic (%): 53% and 56%
  Population Fragmented Nuclei (%): 17% and 40%
  Population Healthy Nuclei (%): 64% and 42%
